Published values gathered from unrelated publications.
Lines come from different studies, so protocols differ.
Target: cGMP-dependent protein kinase 2 (PRKG2, Homo sapiens, UniProt Q13237)

| Structure (SMILES) | test | conditions | measurement | value |
| --- | --- | --- | --- | --- |
| O=C1Nc2ccc(Cl)cc2C1=Cc1cc(Cl)c(O)c(Cl)c1 | cell-free assay | 0.5 µM | remaining signal | 97% |
| C=CC(=O)Nc1cc(Nc2nccc(Nc3cc(Cl)c(F)cc3C(C)(C)O)n2)c(OC)cc1N1CC[C@@H](N(C)C)C1 | enzyme activity, inhibitor | 1 µM | inhibition | -8% |
| Cn1cncc1C1=CN(c2ncnc3[nH]cnc23)CCS1 | enzyme activity, inhibitor, radiometric | 2 µM | inhibition | 99.4% |
| CN(C)C1CCN(CC#Cc2nn(C3CCCC3)c3nc(NCc4ccccc4)ncc23)C1 (stereo not drawn) | enzyme activity, inhibitor, FRET | 1 µM | inhibition | 6% |
| C[C@H]1CCN(c2nccc(-c3cnn4ncccc34)n2)C1 | binding | 1 µM | remaining binding | 80% |
| Cn1cnc(Br)c1C1=CN(c2ncnc3[nH]cnc23)CCS1 | enzyme activity, inhibitor, radiometric | 50 nM | inhibition | 43.1% |
| Cc1cc(-n2nc(Cc3cc(F)cc(C(F)(F)F)c3)nc2C)ccc1C(N)=O | cell-free assay, competition with immobilised ligand | 1 µM | remaining binding | 86% |
| CN1CC(Oc2cnc(C#N)cc2-c2ccn3nc(NC(=O)C4CC4)cc3c2)C1 | enzyme activity, inhibitor | 1 µM | inhibition | 1% |
| Cc1ccc(NC(=O)c2ccc(CN3CCN(C)CC3)cc2)cc1Nc1nc(-c2cccnc2)cs1 | cell-free assay | 0.5 µM | remaining signal | 95.4% |
| CC(C)(C)c1nc(-c2cccc(NS(=O)(=O)c3c(F)cccc3F)c2F)c(-c2ccnc(N)n2)s1 | enzyme activity, inhibitor, radiometric | 1 µM | remaining activity | 102% |
| CO[C@H]1CC[C@H](CNc2ccc(S(=O)(=O)NC(=O)c3ccc(N4CCN(CC5=C(c6ccc(Cl)cc6)CC(C)(C)CC5)CC4)cc3Oc3cnc4[nH]ccc4c3)cc2[N+](=O)[O-])CC1 | cell-free assay, competition with immobilised ligand | 1 µM | remaining binding | 90% |
| COc1cc(Cl)c(C(=O)N[C@@H](CN[C@H]2CC[C@@H](N)CC2)Cc2ccc(C#N)cc2)cc1-c1ccc(CN[C@H](C)c2ccc(C)cc2)o1 | enzyme activity, inhibitor | 1 µM | remaining activity | 98% |
| N#CC1(c2ccccn2)CCN(Cc2cc(C(=O)N3CCCC3)c(=O)n3ccccc23)CC1 | cell-free assay, competition with immobilised ligand | 1 µM | remaining binding | 100% |
| Cc1sc(C(=O)NC2COC2)cc1-n1cc(NC(=O)Nc2c(F)cccc2Cl)cn1 | enzyme activity, inhibitor | 10 µM | remaining activity | 100% |
| COc1cccc(CNC(=O)c2nc3scc(COCc4ccc(C(=O)O)cc4)c3c(=O)[nH]2)c1 | cell-free assay, competition with immobilised ligand | 1 µM | remaining binding | 100% |
| COc1cc2ncnc(Nc3ccc(Oc4ccccc4)c(C)c3C)c2cc1OC | enzyme activity, inhibitor | 1 µM | inhibition | 2% |
| C[C@H](c1cccc(C#N)c1)n1cc(Cl)cc(C(N)=O)c1=N | cell-free assay, competition with immobilised ligand | 1 µM | remaining binding | 97% |
| Nc1nc(Nc2ccc(S(N)(=O)=O)cc2)nn1C(=O)c1c(F)cccc1F | cell-free assay | 0.5 µM | remaining signal | 92.2% |
